Measurements: ChEMBL document CHEMBL1165943, “Design and synthesis of new anticancer pyrimidines with multiple-kinase inhibitory effect” (Bioorg Med Chem, 2010)

Tests used:
[1] = target: DNA-dependent protein kinase catalytic subunit (Homo sapiens) (UniProt P78527); test: Inhibition of DNA-PK at 10 uM by HotSpot assay
[2] = target: Ephrin type-A receptor 1 (Homo sapiens) (UniProt P21709); test: Inhibition of EPHA1 at 10 uM by HotSpot assay
[3] = target: Glycogen synthase kinase-3 beta (Homo sapiens) (UniProt P49841); test: Inhibition of GSK3-beta at 10 uM by HotSpot assay
[4] = target: Receptor-type tyrosine-protein kinase FLT3 (Homo sapiens) (UniProt P36888); test: Inhibition of FLT3 at 10 uM by HotSpot assay
[5] = target: Focal adhesion kinase 1 (Homo sapiens) (UniProt Q05397); test: Inhibition of PTK2 at 10 uM by HotSpot assay
[6] = target: Insulin-like growth factor 1 receptor (Homo sapiens) (UniProt P08069); test: Inhibition of IGF1R at 10 uM by HotSpot assay
[7] = target: High affinity nerve growth factor receptor (Homo sapiens) (UniProt P04629); test: Inhibition of NTRK1 at 10 uM by HotSpot assay
[8] = target: Hepatocyte growth factor receptor (Homo sapiens) (UniProt P08581); test: Inhibition of c-MET at 10 uM by HotSpot assay
[9] = target: Myotonin-protein kinase (Homo sapiens) (UniProt Q09013); test: Inhibition of DMPK at 10 uM by HotSpot assay
[10] = Inhibition of PKA at 10 uM by HotSpot assay
[11] = target: Tyrosine-protein kinase Fyn (Homo sapiens) (UniProt P06241); test: Inhibition of FYN at 10 uM by HotSpot assay
[12] = target: Calcium/calmodulin-dependent protein kinase type II subunit beta (Homo sapiens) (UniProt Q13554); test: Inhibition of CAMK2B at 10 uM by HotSpot assay
[13] = target: Insulin receptor (Homo sapiens) (UniProt P06213); test: Inhibition of IR at 10 uM by HotSpot assay
MCF7 [14] = test: Cytotoxicity against human MCF7 cells assessed as cell growth at 0.01 uM after 48 hrs by sulforhodamine B assay; assay type: functional; details: MCF7, 48 h, read-out: Activity
[15] = Cytotoxicity against human RPMI8266 cells assessed as cell growth at 1 uM after 48 hrs by sulforhodamine B assay; assay type: functional; details: read-out: Activity
PC-3 [16] = test: Cytotoxicity against human PC3 cells assessed as cell growth at 0.001 uM after 48 hrs by sulforhodamine B assay; assay type: functional; details: PC-3, 48 h, read-out: Activity
HOP-92 [17] = test: Cytotoxicity against human HOP92 cells assessed as cell growth at 0.001 uM after 48 hrs by sulforhodamine B assay; assay type: functional; details: HOP-92, 48 h, read-out: Activity
PC-3 [18] = test: Growth inhibition of human PC3 cells after 48 hrs by sulforhodamine B assay; assay type: functional, cell-based
MCF7 [19] = test: Cytotoxicity against human MCF7 cells assessed as cell growth at 0.001 uM after 48 hrs by sulforhodamine B assay; assay type: functional; details: MCF7, 48 h, read-out: Activity
[20] = Cytotoxicity against human RPMI8266 cells assessed as cell growth at 0.01 uM after 48 hrs by sulforhodamine B assay; assay type: functional; details: read-out: Activity
NCI-H226 [21] = test: Cytotoxicity against human NCI-H226 cells assessed as cell growth at 1 uM after 48 hrs by sulforhodamine B assay; assay type: functional; details: NCI-H226, 48 h, read-out: Activity
RXF 393 [22] = test: Cytotoxicity against human RXF393 cells assessed as cell growth at 1 uM after 48 hrs by sulforhodamine B assay; assay type: functional; details: RXF 393, 48 h, read-out: Activity
NCI-H226 [23] = test: Cytotoxicity against human NCI-H226 cells assessed as cell growth at 10 uM after 48 hrs by sulforhodamine B assay; assay type: functional; details: NCI-H226, 48 h, read-out: Activity
SR [24] = test: Cytotoxicity against human SR cells assessed as cell growth at 100 nM after 48 hrs by sulforhodamine B assay; assay type: functional; details: read-out: Activity
HCC 2998 = test: Growth inhibition of human HCC2998 cells after 48 hrs by sulforhodamine B assay; assay type: functional; details: HCC 2998, 48 h
Procedure, shortened: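 Cells grown in RPMI 1640 with 5% FBS and 2 mM L-glutamine, seeded at 5,000–40,000 cells/well according to doubling time. After 24 h, time-zero plates are TCA-fixed. Five concentrations (10-fold or ½log dilutions, DMSO stocks) are applied for 48 h at 37 °C, 5% CO₂. Cells are TCA-fixed, SRB-stained and read at 515 nm. IC₅₀ is taken from [(Ti−Tz)/(C−Tz)]×100 = 50.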

HOP-92 [25] = test: Cytotoxicity against human HOP92 cells assessed as cell growth at 1 uM after 48 hrs by sulforhodamine B assay; assay type: functional; details: HOP-92, 48 h, read-out: Activity
HL-60(TB) = test: Cytotoxicity against human HL-60(TB) cells assessed as cell growth at 10 uM after 48 hrs by sulforhodamine B assay; assay type: functional; details: HL-60, 48 h, read-out: Activity
Procedure, shortened: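 Five-concentration HL-60(TB) test in RPMI 1640 with 5% FBS and 2 mM L-glutamine. Cells are plated at 5,000–40,000/well and a TCA-fixed time-zero plate is read at drug addition after 24 h. Drug is dissolved in DMSO and given as five 10-fold or ½log dilutions for 48 h at 37 °C, 5% CO2. Settled cells are fixed with TCA, stained with SRB and read at 515 nm.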

PC-3 [26] = test: Cytotoxicity against human PC3 cells assessed as cell growth at 10 uM after 48 hrs by sulforhodamine B assay; assay type: functional; details: PC-3, 48 h, read-out: Activity
RXF 393 [27] = test: Cytotoxicity against human RXF393 cells assessed as cell growth at 0.001 uM after 48 hrs by sulforhodamine B assay; assay type: functional; details: RXF 393, 48 h, read-out: Activity
NCI-H226 [28] = test: Cytotoxicity against human NCI-H226 cells assessed as cell growth at 0.01 uM after 48 hrs by sulforhodamine B assay; assay type: functional; details: NCI-H226, 48 h, read-out: Activity
NCI-H226 [29] = test: Cytotoxicity against human NCI-H226 cells assessed as cell growth at 100 nM after 48 hrs by sulforhodamine B assay; assay type: functional; details: NCI-H226, 48 h, read-out: Activity
CCRF-CEM [30] = test: Cytotoxicity against human CCRF-CEM cells assessed as cell growth at 0.01 uM after 48 hrs by sulforhodamine B assay; assay type: functional; details: read-out: Activity
SR [31] = test: Cytotoxicity against human SR cells assessed as cell growth at 0.001 uM after 48 hrs by sulforhodamine B assay; assay type: functional; details: read-out: Activity
[32] = Cytotoxicity against human […] cells assessed as cell growth at 10 uM after 48 hrs by sulforhodamine B assay; assay type: functional; details: read-out: Activity
A549 = test: Cytotoxicity against human A549 cells assessed as cell growth at 0.001 uM after 48 hrs by sulforhodamine B assay; assay type: functional; details: A549, 48 h, read-out: Activity
PC-3 [33] = test: Cytotoxicity against human PC3 cells assessed as cell growth at 100 nM after 48 hrs by sulforhodamine B assay; assay type: functional; details: PC-3, 48 h, read-out: Activity
NCI-H23 = test: Cytotoxicity against human NCI-H23 cells assessed as cell growth at 100 nM after 48 hrs by sulforhodamine B assay; assay type: functional; details: NCI-H23, 48 h, read-out: Activity
CCRF-CEM [34] = test: Cytotoxicity against human CCRF-CEM cells assessed as cell growth at 10 uM after 48 hrs by sulforhodamine B assay; assay type: functional; details: read-out: Activity

Sequence of Tyrosine-protein kinase Fyn (Homo sapiens) (P06241 2-537 limits assumed): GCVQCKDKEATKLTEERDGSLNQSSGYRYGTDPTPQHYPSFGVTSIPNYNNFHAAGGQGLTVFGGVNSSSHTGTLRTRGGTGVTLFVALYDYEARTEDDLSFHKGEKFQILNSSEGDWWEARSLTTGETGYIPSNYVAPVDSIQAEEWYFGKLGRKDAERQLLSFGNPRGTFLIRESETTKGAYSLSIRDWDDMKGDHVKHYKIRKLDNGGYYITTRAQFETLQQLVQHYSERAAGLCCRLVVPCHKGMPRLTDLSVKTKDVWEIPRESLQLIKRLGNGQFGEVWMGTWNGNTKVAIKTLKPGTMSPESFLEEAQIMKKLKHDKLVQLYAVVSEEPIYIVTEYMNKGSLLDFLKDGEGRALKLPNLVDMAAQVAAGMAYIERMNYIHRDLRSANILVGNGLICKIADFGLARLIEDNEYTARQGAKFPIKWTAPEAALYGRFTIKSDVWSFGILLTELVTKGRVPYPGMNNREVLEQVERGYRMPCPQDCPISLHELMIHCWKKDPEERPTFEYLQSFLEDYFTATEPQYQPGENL
Sequence of Ephrin type-A receptor 1 (Homo sapiens) (P21709 whole entry): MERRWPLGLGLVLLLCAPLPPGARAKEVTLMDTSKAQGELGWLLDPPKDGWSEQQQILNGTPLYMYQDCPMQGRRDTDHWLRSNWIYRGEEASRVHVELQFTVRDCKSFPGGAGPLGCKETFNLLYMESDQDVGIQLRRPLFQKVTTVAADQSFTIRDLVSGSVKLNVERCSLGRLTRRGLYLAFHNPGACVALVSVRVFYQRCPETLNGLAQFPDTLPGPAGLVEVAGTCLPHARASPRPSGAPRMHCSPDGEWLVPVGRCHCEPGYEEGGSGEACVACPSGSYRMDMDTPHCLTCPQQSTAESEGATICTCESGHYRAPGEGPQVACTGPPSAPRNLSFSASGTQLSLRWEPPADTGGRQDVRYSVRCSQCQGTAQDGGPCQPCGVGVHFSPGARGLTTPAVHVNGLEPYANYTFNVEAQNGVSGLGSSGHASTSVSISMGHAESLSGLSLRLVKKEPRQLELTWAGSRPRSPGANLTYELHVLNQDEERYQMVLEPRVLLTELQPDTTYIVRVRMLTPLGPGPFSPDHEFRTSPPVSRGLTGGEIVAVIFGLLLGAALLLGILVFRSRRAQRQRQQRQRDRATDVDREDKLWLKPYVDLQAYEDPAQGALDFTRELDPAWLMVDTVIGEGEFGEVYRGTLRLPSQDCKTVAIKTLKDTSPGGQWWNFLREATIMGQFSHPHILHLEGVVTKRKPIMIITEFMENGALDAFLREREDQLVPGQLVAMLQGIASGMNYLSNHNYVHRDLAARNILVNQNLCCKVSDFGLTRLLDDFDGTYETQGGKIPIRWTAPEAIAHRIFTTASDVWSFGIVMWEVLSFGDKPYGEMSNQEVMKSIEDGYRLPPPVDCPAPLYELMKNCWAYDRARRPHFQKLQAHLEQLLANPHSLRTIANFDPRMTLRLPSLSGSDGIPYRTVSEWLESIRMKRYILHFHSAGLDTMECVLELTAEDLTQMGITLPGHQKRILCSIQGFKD
Sequence of Receptor-type tyrosine-protein kinase FLT3 (Homo sapiens) (P36888 whole entry): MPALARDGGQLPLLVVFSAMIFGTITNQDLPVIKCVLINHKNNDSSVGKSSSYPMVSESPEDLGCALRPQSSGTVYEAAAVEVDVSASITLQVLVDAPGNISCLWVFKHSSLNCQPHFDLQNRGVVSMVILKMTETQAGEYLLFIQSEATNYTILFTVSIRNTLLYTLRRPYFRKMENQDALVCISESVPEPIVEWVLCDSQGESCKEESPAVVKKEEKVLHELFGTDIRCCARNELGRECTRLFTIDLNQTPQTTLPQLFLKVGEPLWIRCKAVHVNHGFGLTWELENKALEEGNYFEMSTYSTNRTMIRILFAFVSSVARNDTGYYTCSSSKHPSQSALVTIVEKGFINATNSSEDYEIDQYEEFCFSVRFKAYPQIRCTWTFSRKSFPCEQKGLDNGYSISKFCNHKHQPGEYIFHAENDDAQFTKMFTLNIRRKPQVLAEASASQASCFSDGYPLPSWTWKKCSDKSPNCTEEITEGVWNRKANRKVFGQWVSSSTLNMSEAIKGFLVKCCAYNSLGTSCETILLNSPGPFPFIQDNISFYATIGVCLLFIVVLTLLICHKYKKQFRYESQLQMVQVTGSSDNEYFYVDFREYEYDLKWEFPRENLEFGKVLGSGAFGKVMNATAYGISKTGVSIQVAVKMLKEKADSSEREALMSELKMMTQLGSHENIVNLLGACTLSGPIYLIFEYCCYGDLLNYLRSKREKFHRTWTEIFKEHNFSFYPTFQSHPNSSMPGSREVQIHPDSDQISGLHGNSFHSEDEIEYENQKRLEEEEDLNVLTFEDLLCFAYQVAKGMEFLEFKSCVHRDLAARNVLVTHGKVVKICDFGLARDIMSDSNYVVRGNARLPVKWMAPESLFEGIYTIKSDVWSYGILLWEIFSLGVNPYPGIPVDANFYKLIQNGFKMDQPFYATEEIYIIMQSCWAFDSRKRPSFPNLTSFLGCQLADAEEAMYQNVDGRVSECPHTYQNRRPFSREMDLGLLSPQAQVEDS
Sequence of Insulin-like growth factor 1 receptor (Homo sapiens) (P08069 31-736 limits assumed): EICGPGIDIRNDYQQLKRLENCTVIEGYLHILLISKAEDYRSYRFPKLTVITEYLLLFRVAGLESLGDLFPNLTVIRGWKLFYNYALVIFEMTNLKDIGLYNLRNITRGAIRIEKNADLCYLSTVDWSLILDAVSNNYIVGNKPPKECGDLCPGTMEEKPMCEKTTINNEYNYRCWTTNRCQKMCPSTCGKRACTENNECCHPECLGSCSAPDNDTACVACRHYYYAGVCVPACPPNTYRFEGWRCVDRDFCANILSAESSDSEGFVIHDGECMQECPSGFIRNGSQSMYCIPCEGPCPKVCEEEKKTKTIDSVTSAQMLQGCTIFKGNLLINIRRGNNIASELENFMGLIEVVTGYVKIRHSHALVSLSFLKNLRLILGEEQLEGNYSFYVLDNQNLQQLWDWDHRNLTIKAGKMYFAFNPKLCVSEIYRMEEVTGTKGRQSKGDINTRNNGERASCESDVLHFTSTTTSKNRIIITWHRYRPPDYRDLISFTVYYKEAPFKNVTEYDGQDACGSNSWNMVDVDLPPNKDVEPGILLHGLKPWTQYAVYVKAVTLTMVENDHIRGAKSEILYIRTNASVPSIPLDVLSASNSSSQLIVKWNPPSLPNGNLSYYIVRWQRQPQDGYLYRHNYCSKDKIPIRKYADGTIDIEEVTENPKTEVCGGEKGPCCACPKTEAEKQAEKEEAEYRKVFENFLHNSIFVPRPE
Sequence of Insulin-like growth factor 1 receptor (Homo sapiens) (P08069 741-1367 limits assumed): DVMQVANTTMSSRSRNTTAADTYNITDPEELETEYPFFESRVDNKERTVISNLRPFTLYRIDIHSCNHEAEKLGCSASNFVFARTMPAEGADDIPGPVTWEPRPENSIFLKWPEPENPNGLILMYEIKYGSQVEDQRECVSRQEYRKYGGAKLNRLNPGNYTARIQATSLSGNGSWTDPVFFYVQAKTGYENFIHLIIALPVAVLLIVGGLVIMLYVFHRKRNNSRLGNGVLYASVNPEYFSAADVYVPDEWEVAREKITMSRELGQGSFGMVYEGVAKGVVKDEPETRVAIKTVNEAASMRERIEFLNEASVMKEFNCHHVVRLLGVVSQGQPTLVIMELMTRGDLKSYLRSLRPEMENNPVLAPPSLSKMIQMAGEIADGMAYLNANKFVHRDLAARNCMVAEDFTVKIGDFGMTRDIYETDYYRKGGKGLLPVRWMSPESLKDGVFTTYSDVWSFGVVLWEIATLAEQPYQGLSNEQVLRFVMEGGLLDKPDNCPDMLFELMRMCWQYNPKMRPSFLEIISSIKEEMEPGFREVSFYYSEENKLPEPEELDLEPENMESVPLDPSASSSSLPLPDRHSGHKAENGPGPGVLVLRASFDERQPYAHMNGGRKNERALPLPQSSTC
Sequence of High affinity nerve growth factor receptor (Homo sapiens) (P04629 33-796 limits assumed): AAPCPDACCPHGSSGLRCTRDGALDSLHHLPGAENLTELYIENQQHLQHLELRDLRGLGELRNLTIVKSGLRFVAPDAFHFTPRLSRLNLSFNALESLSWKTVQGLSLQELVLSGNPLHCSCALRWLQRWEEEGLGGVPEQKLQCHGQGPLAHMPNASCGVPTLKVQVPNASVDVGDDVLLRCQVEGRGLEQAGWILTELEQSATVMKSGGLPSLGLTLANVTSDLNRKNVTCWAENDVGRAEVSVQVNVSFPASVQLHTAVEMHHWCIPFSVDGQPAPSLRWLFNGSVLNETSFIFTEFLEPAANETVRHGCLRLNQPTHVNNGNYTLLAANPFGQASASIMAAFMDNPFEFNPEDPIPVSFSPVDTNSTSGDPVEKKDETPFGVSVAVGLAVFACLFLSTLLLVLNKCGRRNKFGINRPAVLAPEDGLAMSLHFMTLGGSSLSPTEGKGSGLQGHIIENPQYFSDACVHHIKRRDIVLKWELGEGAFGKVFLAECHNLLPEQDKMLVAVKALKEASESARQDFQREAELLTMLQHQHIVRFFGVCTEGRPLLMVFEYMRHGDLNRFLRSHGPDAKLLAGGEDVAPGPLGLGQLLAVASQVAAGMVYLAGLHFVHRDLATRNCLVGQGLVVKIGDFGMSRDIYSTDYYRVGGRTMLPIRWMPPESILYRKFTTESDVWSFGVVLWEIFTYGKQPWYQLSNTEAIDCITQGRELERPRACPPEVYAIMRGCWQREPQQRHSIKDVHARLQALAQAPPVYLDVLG
Sequence of Glycogen synthase kinase-3 beta (Homo sapiens) (P49841 whole entry, looked up): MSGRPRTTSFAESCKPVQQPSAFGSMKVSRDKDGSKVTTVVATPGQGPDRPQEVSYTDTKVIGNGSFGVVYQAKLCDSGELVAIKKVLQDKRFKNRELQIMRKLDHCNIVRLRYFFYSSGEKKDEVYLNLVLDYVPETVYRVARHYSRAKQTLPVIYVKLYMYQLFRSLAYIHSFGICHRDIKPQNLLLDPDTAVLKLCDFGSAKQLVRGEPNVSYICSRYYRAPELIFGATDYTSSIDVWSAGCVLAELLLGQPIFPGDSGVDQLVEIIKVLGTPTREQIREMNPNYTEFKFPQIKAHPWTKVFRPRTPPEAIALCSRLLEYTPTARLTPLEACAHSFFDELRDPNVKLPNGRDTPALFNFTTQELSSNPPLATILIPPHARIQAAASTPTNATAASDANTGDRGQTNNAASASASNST

CC(=O)Nc1cccc(-c2ccc(-c3ccnc(NC(=O)Nc4cc(C(F)(F)F)cc(C(F)(F)F)c4)n3)cn2)c1.Cl
inhibition [1]: < 50% | inhibition [2]: < 50% | inhibition [3]: < 50% | inhibition [4]: 50% | inhibition [5]: < 50% | inhibition [6]: < 50% | inhibition [7]: < 50% | inhibition [8]: < 50% | inhibition [9]: < 50% | inhibition [10]: < 50% | inhibition [11]: 50% | inhibition [12]: < 50% | inhibition [13]: < 50%

CC(=O)c1ccccc1-c1ccc(-c2ccnc(NC(=O)Nc3cc(N4CCOCC4)cc(C(F)(F)F)c3)n2)cn1
growth at 0.01 µM (MCF7 [14]): 101% | growth at 1 µM [15]: 78% | growth at 0.001 µM (PC-3 [16]): 101% | growth at 0.001 µM (HOP-92 [17]): 88% | GI50 (PC-3 [18]; Homo sapiens, PC-3, 48 h): > 100 µM | IC50 (PC-3 [18]; pc-3): Not Active | growth at 0.001 µM (MCF7 [19]): 94% | growth at 0.01 µM [20]: 104% | growth at 1 µM (NCI-H226 [21]): 53% | growth at 1 µM (RXF 393 [22]): -52% | growth at 10 µM (NCI-H226 [23]): 71% | growth at 0.1 µM (SR [24]): 74% | GI50 (HCC 2998): > 100 µM | TGI (HCC 2998): > 100 µM | CC50 (HCC 2998; read-out: LC50 (the source's name)): > 100 µM | growth at 1 µM (HOP-92 [25]): -2% | growth at 10 µM (HL-60(TB)): 107% | growth at 10 µM (PC-3 [26]): 91% | growth at 0.001 µM (RXF 393 [27]): 101% | growth at 0.01 µM (NCI-H226 [28]): 108% | growth at 0.1 µM (NCI-H226 [29]): 96% | growth at 0.01 µM (CCRF-CEM [30]): 102% | growth at 0.001 µM (SR [31]): 94% | growth at 10 µM [32]: 89% | growth at 0.001 µM (A549): 94% | growth at 0.1 µM (PC-3 [33]): 92% | growth at 0.1 µM (NCI-H23): 83% | growth at 10 µM (CCRF-CEM [34]): 97%
